≈ marks a conversion by molar mass, not a printed value. Calls of active or inactive are those of the source. The rule behind the calls is not given here.
Legend:
Assay type in all cases: functional
Conditions in all cases: for EC50: read-out: ED50 (the source's name)
[1] = test system: WiDr; assay: Cytotoxicity against human WiDr cells by MTT assay
Summary of the method: (§1)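 MTT assay on human tumor cell lines (Hep2/Hepa2 […], WiDr colon, HeLa cervical). ED50 is the concentration of test sample giving a 50% reduction in absorbance relative to untreated cells, in µg/mL. Camptothecin served as positive control.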

[2] = test system: HeLa; assay: Cytotoxicity against human HeLa cells by MTT assay; summary of the method: as §1
[3] = test system: HEp-2; assay: Cytotoxicity against human Hep2 cells by MTT assay; summary of the method: as §1

Compound | EC50 [1] [µg/mL] | EC50 [2] [µg/mL] | EC50 [3] [µg/mL] | Activity [1] | Activity [2] | Activity [3]
CC[C@@]1(O)C(=O)OCc2c1cc1n(c2=O)Cc2cc3ccccc3nc2-1 [CAMPTOTHECIN] | 0.07 (≈ 0.201 µM) | 0.19 (≈ 0.545 µM) | 0.02 (≈ 0.0574 µM) |  |  | 
CC1=C2[C@@]3(O)C(=O)OC(C)(C)[C@]2(CC1)[C@@H](O)C1[C@](O)(CO)[C@@H](OC(=O)c2ccccc2)C[C@H](O)[C@]13C (stereo partly specified) |  |  |  | inactive | inactive | inactive
CC(=O)O[C@H]1C[C@H]2OC[C@@]2(OC(C)=O)C2[C@H](OC(=O)c3ccccc3)[C@]3(C(C)(C)O)C[C@H](O)C(C)=C3[C@@]3(O)C(=O)OC[C@]213 (stereo partly specified) |  |  |  | inactive | inactive | inactive
CC(=O)OC[C@@]12C([C@H](OC(=O)c3ccccc3)[C@]34C[C@H](O)C(C)=C3[C@@]1(O)C(=O)OC4(C)C)[C@]1(OC(C)=O)CO[C@@H]1C[C@@H]2O (stereo partly specified) |  |  |  | inactive | inactive | inactive
CC(=O)O[C@H]1C[C@H]2[C@@H](O)/C=C3\C[C@](C)(C(=O)[C@H](O)C(=C1C)C2(C)C)[C@@H](OC(C)=O)C[C@@H]3O |  |  |  | inactive | inactive | inactive
CC(=O)O[C@@]12CO[C@@H]1C[C@H](O)[C@@]13COC(=O)[C@]1(O)C1=C(C)CC[C@@]1(C(C)(C)O)[C@@H](OC(=O)c1ccccc1)C32 (stereo partly specified) [TASUMATROL Y] | > 5 | > 5 | 3.5 (≈ 6.45 µM) |  |  | 
CC(=O)OC[C@@]12C([C@H](OC(=O)c3ccccc3)[C@]34CCC(C)=C3[C@@]1(O)C(=O)OC4(C)C)[C@]1(OC(C)=O)CO[C@@H]1C[C@@H]2O (stereo partly specified) |  |  |  | inactive | inactive | inactive

From ChEMBL document CHEMBL1149824, “Tasumatrols U-Z, taxane diterpene esters from Taxus sumatrana” (2008)
